Measured values reported in the EternaBench riboswitch data.

Tested on: MS2 coat protein
Assay: apparent Kd, MS2 coat protein; higher = weaker binding; RNA-MaP array; FMN 200 µM where present
In short: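 On Illumina sequencing-chip clusters, designs were transcribed by stalled E. coli RNA polymerase and titrated with SNAP-549-labelled MS2 coat protein (0.7 or 1.5 nM, doubling to 3 µM), without and then with constant ligand, in 100 mM Tris-HCl pH 7.5, 80 mM KCl, 4 mM MgCl2, BSA, DTT, yeast tRNA and Tween-20. Apparent Kd is the median of filtered per-cluster curve fits to green signal normalised to red-channel RNA signal and control-cluster median Fmax.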

[1] = designed as: OFF switch for flavin mononucleotide, no ligand
[2] = ligand present: flavin mononucleotide, designed as: OFF switch for flavin mononucleotide
[3] = designed as: ON switch for flavin mononucleotide, no ligand
[4] = ligand present: flavin mononucleotide, designed as: ON switch for flavin mononucleotide

Sequence	apparent Kd [1]	apparent Kd [2]	apparent Kd [3]	apparent Kd [4]
CUUUAGUGAGGAUAUCUGGCUUCGAUCGUGAGAUCGAGGCUAGAGAAGGCACAUGAGGAUCACCCAUGUUCCUC	40.1 nM	439 nM	–	–
GGAUCGAAUGUGAGGAUAUACCUAUGGAUACAUAGGUAGAAGGCACAUGAGGAUCACCCAUGUUCCUACGGUCC	81.7 nM	680 nM	–	–
UAAAUCUAGUAAGGAUAUACACGAGAUUCAAGUGUAGAAGGUACUUACAUGAGGAUCACCCAUGUAUACAUGGAUAAUAGAUAU	–	–	234 nM	109 nM
CUUUUGUGAGGAUAUCAGUAGUAAAUAAAUAUAAUUACUACUGAGAAGGCACAUGAGGAUCACCCAUGUUCCUC	39.7 nM	274 nM	–	–
AAAACAUGAGGAUCACCCAUGUAAAGAUCGGUUAAUAGAAGUGAGGAUAUGCUUAAUAUAAGGUAGCAGAAGGCACUGGGUACA	–	–	23.3 nM	25.7 nM
GGUCCAAUAUGAGGAUAUAGCAUCGUAUAGAUGCUAGAAGGCGUGUCGGUAGACAUGAGGAUCACCCAUGUAUUACAAUGGACC	–	–	114 nM	32 nM
CGAAGUCCGUAGAAGGGUGACAUGAGGAUCACCCAUGUGCGAGCCGAGGGAGUCAGCGGCUCGCCACAGGAUAUACGGAGCACG	–	–	33.5 nM	21.7 nM
GGUGCGUAUGUGAGGAUAUGCUGGUCCUUGGCUCGGCAGAAGGCACAUGAGGAUCACCCAUGUGGUGUCGUACA	112 nM	50.9 nM	–	–
GGGUACAUCGGAGGAUAUCAUGUAAAUACAUGAGGAUCACCCAUGUCGAUGGAGACAUCGGAGAUUGAGAAGGCCGAUAUACCG	–	–	139 nM	9.34 nM
UUACUCAUGUAAGGAUAUGCAGUCGUUUCGGCUGCAGAAGGUACUAUAAUACAUGAGGAUCACCCAUGUCUUUUUAAUUUUUAC	–	–	112 nM	41 nM
AUAUUAUUGAUCCAUUUUUUCAACAUGAGGAUCACCCAUGUGCAGGAUAUCGUGUGUUUUAUCAACGAGAAGGGCAAAUUCAUU	94.2 nM	215 nM	–	–
AAAUGCAUAAAGGACACAUGAGGAUCACCCAUGUUUCUGUUCAAGGAUAUGAGGUGAAUGAUCCGUCAGAAGGUGAACUUGCUU	–	–	180 nM	400 nM
CAUUAAUUCAUUAUAGUAAUUUUACAGGAUAUGUAACAUGAGGAUCACCCAUGUAUUCUUGGUUAACAGAAGGGUAUUACUUGU	19.3 nM	29.7 nM	–	–
GUUAAACAUGAGGAUCACCCAUGUAAGGAUAUGCUGCGGUCGCGAUGAAGUGACUGCAGCAGAAGGUACAAUUG	109 nM	75.9 nM	–	–
AUAGGGUGAGGAUAUCCAUCUGGAUCAGACUAGAUCCUGAUGGAGAAGGCACAUGAGGAUCACCCAUGUGAGUU	125 nM	151 nM	–	–
GUCAGCUCGUGAGGAUAUACAACACUGCUUCGGCAGUGUAUUAAGAUCACAUGAGGAUCACCCAUGUAGAAGGCACGAGCUGCU	12.9 nM	276 nM	–	–
AAAUGCUGAGGAUAUACAUGAGGAUCACCCAUGUACUAAACUCGCAAGGGCAUCCGGUGUAGAAGGCAGCCUCA	17.3 nM	39.7 nM	–	–
UUUAUUUCGGCAGGAUAUACAUGUAUAUAUAUUUCUUUAUAUCUUAUUACAUGAGGAUCACCCAUGUAGAAGGGCCUUCUUAUC	47.7 nM	46 nM	–	–
GUAUAUCACUAAGGAUAUCUGUAAUUUGUUGAAACAUGAGGAUCACCCAUGUUCAUGAAUUUAUAGGAGAAGGUAGAGAUAUAC	–	–	4.24 nM	4.15 nM
AUCAGCUCGUCAGGAUAUACGUCACUGCGUCAGCAGUGUGGUAAGAUCACAUGAGGAUCACCCAUGUAGAAGGGACCAGCUGAU	13.4 nM	229 nM	–	–
UUAAUGACUGUGAGGAUAUCGGAUAGAUAGAUAUUCGAGAAGGUACAUGAGGAUCACCCAUGUGUGAUUAGAGA	245 nM	291 nM	–	–
GUCGGAAACGACAAACGUAGCAUACGAGAAGGCUGAUCCACGACAUGAGGAUCACCCAUGUAGUUAGAGGAUAUUGGAUGCUAC	–	–	54.7 nM	11.3 nM
GGAUAGGACAGAGGAUAUACGUGCUAGAGAUACUAGCAAAAUUUGCUCACAUGAGGAUCACCCAUGUAGAAGGCUGUCCUAUCG	5.31 nM	19.7 nM	–	–
UGGUACUAGGGAGGAUAUGGGAAGAUACAUGAGGAUCACCCAUGUUUAAGAAUGCCGAGAGGCCACUAGAAGGCCCUAGUACCU	–	–	244 nM	12.4 nM
